In ChEMBL document CHEMBL1135736, “Synthesis and biological evaluation of a new furo[2,3-h]quinolin-2(1H)-one” (J Med Chem, 2002):

Key:
Mus musculus [1] = species: Mus musculus; test: Percent mortality observed when 0.3x10E-6 viable cells were injected and challenge performed 8 days after injection of photoinactivated cells; type: ADME, organism-based; settings: in vivo, 192 h
In short: (§1)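 Mice, groups of 10, primed by ip injection of 5 × 10^6 Ehrlich cells. Before injection, these cells were photoinactivated with UVA light (2.7 kJ m-2) in the presence of 2 μM drug. Viable untreated Ehrlich cells were given later as the tumor challenge, at varying cell numbers and times after priming. Mortality (%) and mean survival time (days) were recorded.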

Mus musculus [2] = species: Mus musculus; test: Percent mortality observed when 4x10E-6 viable cells were injected and challenge performed 21 days after injection of photoinactivated cells; type: ADME, organism-based; settings: in vivo, 504 h; in short: as §1
Mus musculus [3] = species: Mus musculus; test: Percent mortality observed when 0.3x10E-6 viable cells were injected and challenge performed 21 days after injection of photoinactivated cells; type: organism-based; settings: in vivo, 504 h; in short: as §1
Mus musculus [4] = species: Mus musculus; test: Percent mortality observed when 0.3x10E-6 viable cells were injected and challenge performed 15 days after injection of photoinactivated cells; type: organism-based; settings: in vivo, 360 h; in short: as §1
Mus musculus [5] = species: Mus musculus; test: Mean survival time when 1x10E-6 viable cells were injected and challenge performed 21 days after injection of photoinactivated cells; type: ADME, organism-based; settings: in vivo, 504 h; in short: as §1
Mus musculus [6] = species: Mus musculus; test: Mean survival time when 0.3x10E-6 viable cells were injected and challenge performed 21 days after injection of photoinactivated cells; type: ADME, organism-based; settings: in vivo, 504 h; in short: as §1
Mus musculus [7] = species: Mus musculus; test: Mean survival time when 4x10E-6 viable cells were injected and challenge performed 21 days after injection of photoinactivated cells; type: ADME, organism-based; settings: in vivo, 504 h; in short: as §1
[8] = Antiproliferative effect on DNA synthesis of mammalian cells upon UVA irradiation.; type: functional; settings: light or radiation study, read-out: ID50
In short: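 Ehrlich cells, DNA synthesis inhibition. Cells held with 2 µM drug and exposed to graded UVA doses. ID50 is the UVA dose (kJ m-2) giving 50% inhibition, calculated by probit analysis, pooled from several experiments.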

Mus musculus [9] = species: Mus musculus; test: Mean survival time when 0.3x10E-6 viable cells were injected and challenge performed 8 days after injection of photoinactivated cells; type: ADME, organism-based; settings: in vivo, 192 h; in short: as §1
[10] = Antiproliferative effect on clonal growth of mammalian cells upon UVA irradiation.; type: functional; settings: light or radiation study, read-out: ID50
In short: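 CHO cells, clonal growth (colony-forming) inhibition. Cells given graded UVA doses in the presence of 2 µM drug. Reported ID50 is the UVA dose (kJ m-2) producing 50% inhibition, derived by probit analysis over several experiments.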

Mus musculus [11] = species: Mus musculus; test: Mean survival time when 0.3x10E-6 viable cells were injected and challenge performed 15 days after injection of photoinactivated cells; type: ADME, organism-based; settings: in vivo, 360 h; in short: as §1
Mus musculus [12] = species: Mus musculus; test: Percent mortality observed when 1x10E-6 viable cells were injected and challenge performed 21 days after injection of photoinactivated cells; type: ADME, organism-based; settings: in vivo, 504 h; in short: as §1

Row | SMILES | Mortality (Mus musculus [1]) | Mortality (Mus musculus [2]) | Mortality (Mus musculus [3]) | Mortality (Mus musculus [4]) | Mean survival time (Mus musculus [5]) | Mean survival time (Mus musculus [6]) | Mean survival time (Mus musculus [7]) | IC50 [8] | Mean survival time (Mus musculus [9]) | IC50 [10] | Mean survival time (Mus musculus [11]) | Mortality (Mus musculus [12])
1 | Cc1cc2c(o1)c(C)cc1c(CO)cc(=O)n(C)c12 | 70% | 100% | 0% | 35% | 10.6 days | > 60 days | 15.8 days | 0.65 kJ m-2 | 21.3 days | 0.02 kJ m-2 | 25 days | 30%
2 | COc1c2occc2cc2ccc(=O)oc12 [METHOXSALEN] | – | – | – | – | – | – | – | 36.6 kJ m-2 | – | 0.84 kJ m-2 | – | –
